This note sets out measurements from BindingDB's records for doi:10.1021/np5000704 (University of North Carolina At Greensboro, 2014).

Positions of bridges follow the written chain, without caps; N, C: chain ends. Residues, ends and D or L forms follow the SMILES beside them.

For this assay, the target named is T1, Accessory gene regulator protein A (Staphylococcus aureus, UniProt P0A0I7).
T1 sequence (P0A0I7 whole entry): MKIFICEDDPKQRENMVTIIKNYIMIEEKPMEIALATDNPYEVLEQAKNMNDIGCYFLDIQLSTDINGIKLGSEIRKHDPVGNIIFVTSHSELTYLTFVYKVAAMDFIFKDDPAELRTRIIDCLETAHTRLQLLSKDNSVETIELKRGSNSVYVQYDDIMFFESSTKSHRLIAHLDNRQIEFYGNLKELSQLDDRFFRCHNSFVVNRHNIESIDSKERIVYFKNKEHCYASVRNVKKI
The assay is described as follows: Inhibition of AGR quorum sensing system in methicillin-resistant Staphylococcus aureus AH2759 incubated for 15 hrs by P3-LUX reporter gene assay. The method, boiled down: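 S. aureus AH2759 (USA300 LAC, plasmid agr P3-luxABCDE) grown overnight in TSB with chloramphenicol 10 μg/mL, then diluted to a final 1:500. Compounds were added at 0.1–1000 μM final with 1% DMSO. Incubated at 37 °C with 250 rpm shaking. OD600 and luminescence were read hourly from 15 h. IC50 came from a weighted four-parameter logistic fit of OD-normalized luminescence; growth-delayed wells were excluded. AIP-2 (2–500 nM) was the control.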
`O=C1c2cc(O)cc(O)c2C(=O)c2c(O)cc(CO)cc21` yielded an IC50 of 8.1 µM.
Then `C[C@H](O)Cc1cc(O)c2c(c1)C(=O)c1cc(O)cc(O)c1C2=O`, with 8.9 µM; and `CC(=O)Cc1cc(O)c2c(c1)C(=O)c1cc(O)cc(O)c1C2=O`, with 19.8 µM.
Then `C[C@@H](O)[C@@H](O)c1cc(O)c2c(c1)C(=O)c1cc(O)cc(O)c1C2=O`, with 26.5 µM; and `CC(=O)C(O)c1cc(O)c2c(c1)C(=O)c1cc(O)cc(O)c1C2=O` (stereo not given), with 30.1 µM; and `O=C(O)c1cc(O)c2c(c1)C(=O)c1cc(O)c(O)c(O)c1C2=O`, with 120 µM.
In the case of `CC(C)C[C@@H]1NC(=O)[C@H](CO)NC(=O)[C@H](CO)NC(=O)[C@@H](NC(=O)[C@H](C)NC(=O)[C@H](CC(N)=O)NC(=O)[C@@H](NC(=O)CN)C(C)C)CSC(=O)[C@H](Cc2ccccc2)NC1=O` (H-GVNACSSLF; thioester 5-C), the IC50 was 0.012 µM.
`Cc1cc(O)c2c(c1)C(=O)c1cc(O)cc(O)c1C2=O` [1,3,8-trihydroxy-6-methylanthra-9,10-quinone]: inhibition was half-maximal at 17.1 µM (IC50).
Then `O=C(O)c1cc(O)c2c(c1)C(=O)c1cc(O)c(Cl)c(O)c1C2=O` [6-chloro-4,5,7-trihydroxy-9,10-dioxo-9,10-dihydroanthracene-2-carboxylic acid], with 37.8 µM; and `O=C(O)c1cc(O)c2c(c1)C(=O)c1cc(O)cc(O)c1C2=O` [MLS000876948], with 30.6 µM.
